The values that follow come from ChEMBL document CHEMBL2202980, “Anti-viral activity of (-)- and (+)-usnic acids and their derivatives against influenza virus A(H1N1)2009” (Bioorg Med Chem Lett, 2012).

Data set [1] in a line: Selectivity index, ratio of CTD50 for MDCK cells to ED50 for influenza virus A/California/07/09 (H1N1) pdm09. The format is toxicity, cell-based. As to conditions: dog, read-out: Selectivity Index.
The next data set relates to Influenza A virus. Kind of data set: Antiviral activity against Influenza virus A/California/07/09 (H1N1) pdm09 infected in MDCK cells after 48 hrs followed by incubated in chicken erythrocytes for 1 hr by hemagglutinination based end-point dilution method. The format is functional, Influenza A virus (A/California/07/2009(H1N1)). The settings on record: read-out: ED50 (the source's name). The essentials:
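MDCK cells were pretreated for 1 h at 37 °C with serial twofold compound dilutions in MEM containing 2 mM arginine, 2 mM glutamine and trypsin. They were then infected and cultured at 36 °C for 48 h. Supernatant was mixed with 1% chicken erythrocytes for 1 h at room temperature. Titer was read as the end-point dilution giving hemagglutination in 50% of wells. ED50 is the concentration halving virus production versus untreated control.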

Data set [2] in a line: Cytotoxicity against MDCK cells after 48 hrs by MTT assay. The format is cell-based, Canis lupus familiaris. As to conditions: dog, read-out: CTD50. The essentials: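 MDCK monolayers were grown in MEM with 5% fetal calf serum and washed with serum-free MEM. They were exposed to serial twofold dilutions from 5 mg/ml DMSO stocks for 48 h at 37 °C. CTD50 was derived from this.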

In data set [3] the test system is RAW264.7. The experiment in a line: Antiinflammatory activity in mouse RAW264.7 cells assessed as inhibition of LPS-induced iNOS protein synthesis. The format is functional, cell-based.
Data set [4] relates to RAW264.7. The experiment in a line: Antiinflammatory activity in mouse RAW264.7 cells assessed as inhibition of LPS-induced TNFalpha level. The format is functional, cell-based.
Data set [5] is described as follows: Selectivity index, ratio of cytotoxicity against human CEM cells to Antiviral activity against HIV1 RF. As to conditions: read-out: Selectivity Index. The format is toxicity, cell-based, CCRF-CEM.

For `CC(=O)c1c(O)c(C)c(O)c2c1OC1=Cc3c(c(C)nn3-c3ccccc3)C(=O)[C@@]12C`, in data set [1], the selectivity ratio was 12.4. Besides, the EC50 with Influenza A virus (Influenza A virus, pdm09, MDCK) turned out to be 62.2 µM. The CC50 at 48 h in data set [2] was determined as 769 µM.
For the compound `CC(=O)c1c(O)c(C)c(O)c2c1OC1=Cc3c(c(C)nn3-c3ccccc3)C(=O)[C@]12C`, the selectivity ratio in data set [1] turned out to be 9. The EC50 with Influenza A virus (Influenza A virus, pdm09, MDCK) is 57.8 µM. The CC50 at 48 h in data set [2] was determined as 522 µM.
The corresponding values for `CC(=O)c1c(O)c(C)c(O)c2c1OC1=Cc3c(c(C)nn3-c3ccccc3)[C@@H](O)[C@@]12C` are 13.2, 6 µM and 78.9 µM.
The like results for `CC(=O)c1c(O)c(C)c(O)c2c1OC1=Cc3c(c(C)nn3-c3ccccc3)[C@@H](O)[C@]12C` were, in that order, 6.8, 10.5 µM and 71.8 µM.
`CC(=O)c1c(O)c(C)c(O)c2c1OC1=CC(=O)/C(=C(/C)NCC(F)(F)C(F)F)C(=O)[C@@]12C`: the selectivity ratio in data set [1] came to 19.4. Also, the EC50 in the data set on Influenza A virus (Influenza A virus, pdm09, MDCK) was determined as 1.6 µM. In addition, the CC50 at 48 h in data set [2] stood at 31.1 µM.
The like results for `CC(=O)c1c(O)c(C)c(O)c2c1OC1=CC(=O)/C(=C(/C)NCC(F)(F)C(F)F)C(=O)[C@]12C` were, in that order, 10.2, 38.9 µM and 397 µM.
The like results for `CC[N+](C)(CC)CCN/C(C)=C1\C(=O)C=C2Oc3c(C(C)=O)c(O)c(C)c(O)c3[C@@]2(C)C1=O` were, in that order, 21.9, 5.5 µM and 121 µM.
The like results for `CC[N+](C)(CC)CCN/C(C)=C1\C(=O)C=C2Oc3c(C(C)=O)c(O)c(C)c(O)c3[C@]2(C)C1=O` were, in that order, 2.7, 12.5 µM and 34.2 µM.
Regarding `CC(=O)c1c(O)c(C)c(O)c2c1OC1=CC(=O)/C(=C(/C)NCC(=O)O)C(=O)[C@@]12C`, the selectivity ratio in data set [1] worked out at 6. In addition, the EC50 in the data set with Influenza A virus was 11.2 µM. Further, in data set [2], the CC50 at 48 h was found to be 67.3 µM.
The like results for `CC(=O)c1c(O)c(C)c(O)c2c1OC1=CC(=O)/C(=C(/C)NCC(=O)O)C(=O)[C@]12C` were, in that order, 18.4, 10.7 µM and 197 µM.
`CC(=O)c1c(O)c(C)c(O)c2c1OC1=CC(=O)/C(=C(/C)NCCC(=O)O)C(=O)[C@@]12C`: in data set [1], the selectivity ratio is 23.5. Besides, in the data set with Influenza A virus (Influenza A virus, pdm09, MDCK), the EC50 is 6.9 µM. For the same compound, the CC50 at 48 h in data set [2] came to 162 µM.
As to `CC(=O)c1c(O)c(C)c(O)c2c1OC1=CC(=O)/C(=C(/C)NCCC(=O)O)C(=O)[C@]12C`, the selectivity ratio in data set [1] turned out to be 1. Also, in the data set with Influenza A virus (Influenza A virus, pdm09, MDCK), the EC50 was found to be 400 µM. Besides, in data set [2], the CC50 at 48 h came to 400 µM.
`CC(=O)c1c(O)c(C)c(O)c2c1OC1=CC(=O)/C(=C(/C)Nc3ccc(F)cc3)C(=O)[C@@]12C`: in data set [1], the selectivity ratio came to 8.8. Also, in the data set with Influenza A virus (Influenza A virus, pdm09, MDCK), the EC50 amounted to 23.6 µM. In addition, the CC50 at 48 h in data set [2] was found to be 208 µM.
The corresponding values for `CC(=O)c1c(O)c(C)c(O)c2c1OC1=CC(=O)/C(=C(/C)Nc3ccc(F)cc3)C(=O)[C@]12C` are 3.9, 90.4 µM and 350 µM.
The like results for `CC(=O)c1c(O)c(C)c(O)c2c1OC1=CC(=O)/C(=C(/C)Nc3ccc(Cl)cc3)C(=O)[C@@]12C` were, in that order, 6.9, 25.1 µM and 172 µM.
Regarding `CC(=O)c1c(O)c(C)c(O)c2c1OC1=CC(=O)/C(=C(/C)Nc3ccc(Cl)cc3)C(=O)[C@]12C`, the selectivity ratio in data set [1] is 11.7. For the same compound, the EC50 with Influenza A virus (Influenza A virus, pdm09, MDCK) came out at 13.1 µM. For the same compound, the CC50 at 48 h in data set [2] amounted to 153 µM.
The like results for `CC(=O)c1c(O)c(C)c(O)c2c1OC1=CC(=O)/C(=C(/C)Nc3ccc(Br)cc3)C(=O)[C@@]12C` were, in that order, 9.6, 20.2 µM and 193 µM.
The like results for `CC(=O)c1c(O)c(C)c(O)c2c1OC1=CC(=O)/C(=C(/C)Nc3ccc(Br)cc3)C(=O)[C@]12C` were, in that order, 5.1, 30.4 µM and 154 µM.
The corresponding values for `CC(=O)c1c(O)c(C)c(O)c2c1OC1=CC(=O)/C(=C(/C)Nc3cccc(F)c3)C(=O)[C@@]12C` are 4.8, 12.7 µM and 61.3 µM.
Regarding `CC(=O)c1c(O)c(C)c(O)c2c1OC1=CC(=O)/C(=C(/C)Nc3cccc(F)c3)C(=O)[C@]12C`, the selectivity ratio in data set [1] stood at 8.8. Moreover, in the data set with Influenza A virus (Influenza A virus, pdm09, MDCK), the EC50 was found to be 4 µM. For the same compound, the CC50 at 48 h in data set [2] is 35.3 µM.
The like results for `CC(=O)c1c(O)c(C)c(O)c2c1OC1=CC(=O)/C(=C(/C)Nc3cccc(Br)c3)C(=O)[C@@]12C` were, in that order, 3.2, 10.4 µM and 33.6 µM.
`CC(=O)c1c(O)c(C)c(O)c2c1OC1=CC(=O)/C(=C(/C)Nc3cccc(Br)c3)C(=O)[C@]12C`: the selectivity ratio in data set [1] was determined as 10. Further, the EC50 with Influenza A virus (Influenza A virus, pdm09, MDCK) came to 9.8 µM. Further, in data set [2], the CC50 at 48 h came to 97.8 µM.
The corresponding values for `CC(=O)C1=C(O)C=C2O[C@]34O[C@@]3(C(C)=O)C(=O)C(C)=C(O)[C@]4(O)[C@@]2(C)C1=O` are 37.3, 5.1 µM and 190 µM.
The corresponding values for `CC(=O)C1=C(O)C=C2O[C@]34O[C@@]3(C(C)=O)C(=O)C(C)=C(O)[C@]4(O)[C@]2(C)C1=O` are 8, 27.7 µM and 221 µM.
For orientation: IC50 means the concentration that gives 50% inhibition. As for `CC(=O)C1=C(O)C=C2Oc3c(C(C)=O)c(O)c(C)c(O)c3[C@@]2(C)C1=O` [(+)-USNIC ACID], the IC50 with RAW264.7 [3] is 4.7 µM; in the data set on RAW264.7 [4], 12.8 µM. Also, the selectivity ratio in data set [5] is 3; in data set [1], 5.9. The EC50 in the data set with Influenza A virus was found to be 51.7 µM. The CC50 at 48 h in data set [2] is 305 µM.
For `CC(=O)C1=C(O)C=C2Oc3c(C(C)=O)c(O)c(C)c(O)c3[C@]2(C)C1=O` [(-)-USNIC ACID], in data set [1], the selectivity ratio amounted to 14.4. In addition, the EC50 in the data set on Influenza A virus (Influenza A virus, pdm09, MDCK) stood at 14.5 µM. Besides, the CC50 at 48 h in data set [2] was 209 µM.
The corresponding values for `NC(=O)c1ncn([C@@H]2O[C@H](CO)[C@@H](O)[C@H]2O)n1` [RIBAVIRIN] are greater than 81, 24.6 µM and greater than 2000 µM.
Regarding `CC(N)C12CC3CC(CC(C3)C1)C2` (configuration not stated) [RIMANTADINE], the selectivity ratio in data set [1] was 5. Also, the EC50 with Influenza A virus (Influenza A virus, pdm09, MDCK) turned out to be 56.9 µM. The CC50 at 48 h in data set [2] is 284 µM.
